Here are results for 6 molecules from ChEMBL document CHEMBL1132269, “Self-immolative anthracycline prodrugs for suicide gene therapy” (J Med Chem, 1999).

Series [1] is described as follows: Ratio of the intracellular cytotoxicities against MDA MB 361(mammary carcinoma cell line) expressing LacZ (beta-galactosidase). between prodrug and drug. The format is functional. Put shortly: (§1)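 MDA MB 361 cells stably expressing surface-tethered CPG2 (stCPG2(Q)3) or β-galactosidase control (LacZ) treated with compound (10 mM DMSO stock made fresh), then reseeded in quadruplicate at ~2 × 10^3 cells/well; fixed and sulforhodamine-B stained when controls confluent, A590. IC50 interpolated from % control growth; ratio = LacZ vs stCPG2(Q)3 IC50 or prodrug vs drug IC50 in LacZ cells.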

Series [2] has as its system MDA-MB-361. Nature of the series: The compound was tested for intracellular cytotoxicity against MDA MB 361(mammary carcinoma cell line) in the presence of CPG2 prodrug. The format is functional, cell-based. The note with it: Homo sapiens. The essentials: (§2)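 Cytotoxicity differential: ratio of a prodrug's IC50 in MDA MB 361 cells expressing stCPG2(Q)3 or CPG2* to its IC50 in LacZ control cells. IC50 values come from a sulforhodamine-B growth assay (cells reseeded in quadruplicate after treatment, stained at control confluence, A590, % control growth, interpolation). Prodrug:drug ratio taken in LacZ cells.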

The nature of series [3]: Half life period in the absence of CPG2 (carboxypeptidase) enzyme. In kind it is ADME. The essentials: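 Prodrug at 100 μM in phosphate-buffered saline (pH 7.4), 37 °C, without enzyme; samples injected at timed intervals on reverse-phase HPLC, isocratic methanol/water/10 mM NaH2PO4 (pH 5.0), detection at 500 nm. Chemical half-life from slope of semilog plot.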
The test system of series [4] is MDA-MB-361. Nature of the series: The compound was tested for extracellular cytotoxicity against MDA MB 361(mammary carcinoma cell line) in the presence of stCPG2 prodrug. The format is functional, cell-based. Particulars: Homo sapiens. The essentials: as §2
A further series concerns CPG2 (carboxypeptidase). Nature of the series: Half life period in the presence of CPG2 (carboxypeptidase) enzyme. In kind it is ADME. The essentials: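 Prodrug at 100 μM in phosphate-buffered saline (pH 7.4), 37 °C, with 50 mU CPG2; timed samples analysed by reverse-phase HPLC, absorbance 500 nm. Plots linear on linear axes, so apparent half-life taken as time for concentration to fall to half its starting value.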

Series [5] concerns MDA-MB-361. Nature of the series: The compound was tested for intracellular cytotoxicity against MDA MB 361(mammary carcinoma cell line) expressing LacZ (beta-galactosidase). The format is functional, cell-based. Particulars: Homo sapiens. Put shortly:
(§3)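 MDA MB 361 breast carcinoma cells stably expressing surface-tethered CPG2 (stCPG2(Q)3), intracellular CPG2 (CPG2*) or control beta-galactosidase (LacZ). Compounds dissolved in DMSO at 10 mM (stock) just before treatment. After exposure, cells harvested and reseeded in quadruplicate at ~2 × 10^3 cells/well. Cells fixed and stained with sulforhodamine-B once control plates reached confluence, absorbance read at 590 nm. Growth expressed as % of control, IC50 interpolated.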

The nature of series [6]: Ratio of the extracellular cytotoxicities against MDA MB 361(mammary carcinoma cell line) expressing LacZ and carboxypeptidase stCPG2 of the prodrug. The format is functional. The essentials: as §1
For series [7], the system named is MDA-MB-361. Nature of the series: The compound was tested for extracellular cytotoxicity against MDA MB 361(mammary carcinoma cell line) expressing carboxypeptidase stCPG2. In kind it is functional, cell-based. The note with it: Homo sapiens. The essentials:
as §3

Series [8] relates to MDA-MB-361. Nature of the series: The compound was tested for intracellular cytotoxicity against MDA MB 361(mammary carcinoma cell line) expressing carboxypeptidase G2(CPG2). In kind it is functional, cell-based. The note with it: Homo sapiens. The essentials:
as §3

Where “and” joins values, the source holds several entries; their conditions need not be identical. Identical values can stand only once.

As a reminder, the IC50 is the concentration that gives 50% inhibition. By half-life is commonly meant the time needed for the level to fall by half in the phase considered.

For the molecule `COc1cccc2c1C(=O)c1c(O)c3c(c(O)c1C2=O)C[C@@](O)(C(C)=O)C[C@@H]3OC1CC(NC(=O)OCc2ccc(NC(=O)NC(CCC(=O)O)C(=O)O)cc2)C(O)C(C)O1` (stereo partly drawn), the Ratio in series [1] is on record as 6.6. Besides, the IC50 in the series on MDA-MB-361 [2] came out at 123 nM; with MDA-MB-361 [4], 29 nM; in the series with MDA-MB-361 [5], 112 nM. Also, the half-life in series [3] is 19.8 h; in the series with CPG2 (carboxypeptidase) it was 0.645 h.

As for `COc1cccc2c1C(=O)c1c(O)c3c(c(O)c1C2=O)C[C@@](O)(C(=O)CO)C[C@@H]3OC1CC(NC(=O)OCc2ccc(NC(=O)NC(CCC(=O)O)C(=O)O)cc2)C(O)C(C)O1` (stereo partly drawn), the Ratio in series [1] was 21.3; in series [6], 5.4 and 10.7. For the same molecule, the figures for the IC50 with MDA-MB-361 [2], in the series with MDA-MB-361 [4] and with MDA-MB-361 [5] were 47 nM, 24 nM and 256 nM, respectively. Further, the results for the half-life (in series [3]; in the series on CPG2 (carboxypeptidase)) were 15.8 h and 0.7 h, respectively.

As to `COc1cccc2c1C(=O)c1c(O)c3c(c(O)c1C2=O)C[C@@](O)(C(=O)CO)C[C@@H]3OC1CC(NC(=O)OCc2ccc(OC(=O)NC(CCC(=O)O)C(=O)O)cc2)C(O)C(C)O1` (stereo partly drawn), the Ratio in series [1] is 23.3; in [6], 1.4 and 3. Besides, the figures for the IC50 with MDA-MB-361 [2], in the series on MDA-MB-361 [4] and in the series on MDA-MB-361 [5] were 204 nM, 92 nM and 279 nM, respectively. The values for the half-life (in [3]; with CPG2 (carboxypeptidase)) were 28.4 h and 4.46 h, respectively.

Take `COc1cccc2c1C(=O)c1c(O)c3c(c(O)c1C2=O)C[C@@](O)(C(C)=O)C[C@@H]3OC1CC(NC(=O)OCc2ccc(OC(=O)NC(CCC(=O)O)C(=O)O)cc2)C(O)C(C)O1` (stereo partly drawn): the Ratio in series [1] is 6.8; in series [6], 0.3 and 0.7. For the same molecule, the IC50 in the series with MDA-MB-361 [2] was 405 nM; in the series with MDA-MB-361 [4], 177 nM; in the series with MDA-MB-361 [5] it was 115 nM. Moreover, the half-life in [3] was 24.7 h; with CPG2 (carboxypeptidase), 2.21 h.

For the molecule `COc1cccc2c1C(=O)c1c(O)c3c(c(O)c1C2=O)C[C@@](O)(C(C)=O)C[C@@H]3O[C@H]1C[C@H](N)[C@H](O)[C@H](C)O1` [DAUNORUBICIN], the IC50 is 36 nM in the series on MDA-MB-361 [2], 21 nM in the series on MDA-MB-361 [4] and 17 nM with MDA-MB-361 [5].

For the molecule `COc1cccc2c1C(=O)c1c(O)c3c(c(O)c1C2=O)C[C@@](O)(C(=O)CO)C[C@@H]3O[C@H]1C[C@H](N)[C@H](O)[C@H](C)O1` [DOXORUBICIN], the 50% inhibitory concentration (IC50) in the series with MDA-MB-361 [7] was 18 nM; in the series with MDA-MB-361 [8], 33 nM; in the series on MDA-MB-361 [5], 12 nM.
